Seven molecules from ChEMBL document CHEMBL1131166, “Bisphenols that stimulate cells to release alkali metal cations: a structure-activity study” (1998) can be followed below.

Holding throughout (format): functional, Cercopithecidae
Assay [1] deals with COS-7. Briefly: (§1) Fraction of total radioactivity [86Rb] remaining with the compound at a concentration of 10 uM in COS-7 cells. A digest of the protocol:
(§2)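 COS-7 cells grown in DMEM with 10% FCS at 37 °C under 5% CO2 until 85–98% confluent. Loaded with about 4 μCi ⁸⁶RbCl in HEPES BSS (pH 7.2) for 90 min at 37 °C, then washed in ice-cold BSS. Reincubated at 37 °C with medium changed every 10 min; compound in BSS (DMSO ≥5000-fold diluted) given for the last 40 min. Read-out is the cell-retained fraction of total ⁸⁶Rb at 60 min by scintillation counting, mean ± SD of three experiments.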

Assay [2] relates to COS-7. The assay is described as §1. A digest of the protocol: (§3)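 COS-7 cells grown in DMEM + 10% FCS to 85–98% confluence, loaded ~4 μCi 86RbCl in BSS (HEPES, pH 7.2) 90 min at 37 °C, washed thrice ice-cold BSS, reincubated 37 °C with medium replaced every 10 min; compound (DMSO stock diluted ≥5000-fold in BSS) present 40 min from 20 min. Cell-retained 86Rb at 60 min as fraction of initial total (cells + media); mean ± SD, three experiments.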
The source holds these as a separate data set.

For assay [3], the system named is COS-7. Briefly: Fraction of total radioactivity [86Rb] remaining with the compound at a concentration of 0 uM in COS-7 cells. An outline of the steps:
as §3

In assay [4] the test system is COS-7. Briefly: Fraction of total radioactivity [86Rb] remaining with the compound at a concentration of 1 uM in COS-7 cells. An outline of the steps:
as §3

Assay [5] has as its system COS-7. Description: Fraction of total radioactivity [86Rb] remaining with the compound at a concentration of 0.01 uM in COS-7 cells. A digest of the protocol: as §3
Assay [6] has as its system COS-7. Briefly: Fraction of total radioactivity [86Rb] remaining with the compound at a concentration of 0.1 uM in COS-7 cells and value. An outline of the steps: as §3
For assay [7], the system named is COS-7. Briefly: Fraction of total radioactivity [86Rb] remaining with the compound at a concentration of 0.1 uM in COS-7 cells. A digest of the protocol: as §2

`Oc1ccc(-c2ccc(O)cc2)cc1`: in assay [1], the “Fraction of accumulated 86Rb remaining.” value was determined as 0.604.
In the case of `Nc1ccc(C2(c3ccc(N)cc3)c3ccccc3-c3ccccc32)cc1`, in assay [2], the “Fraction of accumulated 86Rb remaining.” value is 0.419.
Regarding `OCCOc1ccc(C2(c3ccc(OCCO)cc3)c3ccccc3-c3ccccc32)cc1`, the “Fraction of accumulated 86Rb remaining.” value in assay [2] is given as 0.486.
As to `Oc1ccc(C2(c3ccc(O)cc3)c3ccccc3-c3ccccc32)cc1`, the “Fraction of accumulated 86Rb remaining.” value in assay [2] is reported as 0.003; in assay [3] it was 0.556; in assay [4], 0.006; in assay [5], 0.532; in assay [6] it was 0.147.
Take `Oc1ccc(Cc2ccc(O)cc2)cc1`: in assay [2], the “Fraction of accumulated 86Rb remaining.” value was 0.581.
`O=C1OC(c2ccc(O)cc2)(c2ccc(O)cc2)c2ccccc21` [PHENOLPHTHALEIN]: the “Fraction of accumulated 86Rb remaining.” value in assay [7] is 0.472; in assay [2], 0.091; in assay [3] it was 0.503; in assay [4], 0.234; in assay [5], 0.461.
In the case of `Oc1ccc2ccccc2c1-c1c(O)ccc2ccccc12`, the “Fraction of accumulated 86Rb remaining.” value in assay [2] came to 0.565.
